Each structure is given as a SMILES string.

In series [1] the test system is MuRF1 mRNA expression in C2C12 myotubes. As to the kind of experiment: MuRF1 mRNA expression in dexamethasone-treated myotubes. The following applies: DEX 10 μmol/L, 24 h. The format is cell-based, Murine. The gist of the method: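 Differentiated C2C12 myotubes (2% horse serum) were pre-treated for 2 h with test compound (0.1–10 μmol/L, DMSO) or DMSO alone before dexamethasone. Total RNA was reverse-transcribed with random hexamers. Quantitative RT-PCR used a LightCycler with FRET detection. MuRF1 was normalised to hypoxanthine phosphoribosyltransferase mRNA (60°C annealing). Mean ± SEM; one-way ANOVA, Bonferroni.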

Series [2] relates to diaphragm muscle of MCT-treated C57BL/6 mice. The experiment in a line: In vitro contractile function of diaphragm muscle bundles from treated mice. The series is classed as in vivo. The following applies: MCT 600 mg/kg weekly, 6 weeks, vs sham. A digest of the protocol:
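C57BL/6 mice (8 weeks) got MCT or saline s.c.; compound was given at 0.1% w/w in chow from 1 week before MCT. Diaphragm bundles at optimal length in buffer pH ~7.4 (95% O2–5% CO2, ~22°C) were equilibrated 15 min, then force–frequency tested (1–300 Hz) plus isotonic loads. Specific force N/cm2 (density 1.06), velocity Lo/s, power = velocity × force; n = 16/group.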

Series [3] concerns C57BL/6 mice with MCT-induced cardiac cachexia. The format is in vivo. The following applies: MCT 600 mg/kg weekly, 6 weeks.

`C[C@@H]1C[C@H]2[C@@H]3CCC4=CC(=O)C=C[C@]4(C)[C@@]3(F)[C@@H](O)C[C@]2(C)[C@@]1(O)C(=O)CO` [Dexamethasone, dexamethasone]: the “increase in MuRF1 mRNA expression relative to untreated cells” value in series [1] is “approximately 2 fold”.

Turning to `C[C@H]1C(=O)O[C@@H]2CCN3CC=C(COC(=O)[C@](C)(O)[C@]1(C)O)[C@H]23` [MCT, monocrotaline], in series [2], the “effect on isometric forces” value is listed as “no significant effects”, the “reduction of peak power” value is on record as ~ 20% and the “reduction of peak shortening velocity” value is ~ 20%. Besides, the body weight loss in series [3] (normal chow (sham gained 7.9 ± 0.8%)) worked out at 0.7 ± 0.6%. Also, in series [3] (vs sham), the “lower TA fibre CSA” value is recorded as ~ 20% and the “reduction in TA muscle weight” value was ~ 10%.

Source of the values: article PMC5700443 (Journal of Cachexia, Sarcopenia and Muscle, 2017).
